Experimental data as given in PubChem BioAssay AID588768 (The Scripps Research Institute Molecular Screening Center, 2011).
The source made the active and inactive calls.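 Rule for the calls: active = cytotoxic, with CC50, the dose killing half the cells, at or below 5 µM in either medium; inactive = CC50 above 5 µM in every panel.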

Test: cytotoxicity in HEK293T cells, dose response, cytotoxicity control for pPAFAH inhibitor project, cell-based, WST-1 absorbance, serum-free and serum media, powder (AID 588768)
Conditions: HEK293T viability
Method in brief: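 Test system: HEK 293T cells; repeats: five replicate wells per compound concentration; detection: WST-1 colorimetric absorbance; measure: CC50 from sigmoidal viability curve fit; medium: DMEM with or without 10% FCS; incubation: 48 h compound exposure of cells at 37 °C; doses: 7-point 1:5 series up to 50 µM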

With `Cc1cc(N2CCN(C(=O)Oc3ccc([N+](=O)[O-])cc3)CC2)c2ccccc2n1` the CC50 (with 10% FCS) was 13 µM (inactive) and the CC50 (without serum) was 0.061 µM.

With `Cc1cc(N2CCN(C(=O)Oc3ccc(-c4ccccc4)cn3)CC2)c2ccccc2n1` the CC50 (with 10% FCS) was 35 µM (inactive) and the CC50 (without serum) was 6.7 µM (inactive).

For `Cc1cc(N2CCN(C(=O)Oc3ccc(-c4ccccc4)cc3)CC2)c2ccccc2n1`, the CC50 (with 10% FCS) was 12 µM (inactive) and the CC50 (without serum) was 1.8 µM.
